Screens as filed in PubChem.
KCNK9 block: human KCNK9 channel inhibition; HEK293 KCNK9, FluxOR thallium flux fluorescence; hits give low values; B-score at 10 µM; actives 1.2% (n = 310,000); AID 488922;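 active = ratio B-score over 3 SD below the library mean, with starting fluorescence within 5 SD of its mean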;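 note: negative B-score means less thallium flux so channel inhibition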
Target sequence (Q9NPC2 whole entry, looked up): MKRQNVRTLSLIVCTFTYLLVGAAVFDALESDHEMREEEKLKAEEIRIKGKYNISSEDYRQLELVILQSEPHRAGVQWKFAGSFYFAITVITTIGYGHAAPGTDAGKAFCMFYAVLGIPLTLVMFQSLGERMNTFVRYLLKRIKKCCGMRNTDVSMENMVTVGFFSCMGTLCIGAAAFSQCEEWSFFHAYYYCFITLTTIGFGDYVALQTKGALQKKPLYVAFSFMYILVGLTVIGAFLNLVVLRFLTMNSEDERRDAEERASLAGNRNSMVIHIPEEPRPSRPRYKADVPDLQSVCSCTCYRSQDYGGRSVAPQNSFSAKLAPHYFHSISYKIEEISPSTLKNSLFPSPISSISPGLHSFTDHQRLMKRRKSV
KCNQ1 block: inhibitors of human KCNQ1 potassium channel; CHO-K1 KCNQ1, FluxOR thallium flux fluorescence; hits give high values; B-score at 10 µM; actives 1.3% (n = 310,000); AID 2642;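 active = compounds whose thallium flux B-score, printed positive for inhibition, exceeds three library SD while starting fluorescence stays within three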;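 note: channel opened by potassium depolarization with thallium stimulus after 20 min compound exposure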
hERG protect: compounds protecting human hERG from proarrhythmic drug block; activation (rescue from dofetilide block), less the hit threshold, % at 10 µM; CHO-hERG, FluxOR thallium flux, dofetilide IC70 present; actives 0.51% (n = 310,000);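 active = activation above the mean of controls blocked by dofetilide plus 5 SD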;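 note: thallium influx through hERG after potassium depolarization seen as dye fluorescence rise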
Kir21 inh: inhibitors of mouse Kir2.1 inward-rectifier potassium channel; HEK293-Kir2.1, FluxOR thallium flux fluorescence; hits give low values; B-score at 10 µM; actives 0.85% (n = 310,000); AID 1672;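 active = fluorescence ratio B-score at or below minus 3 SD of library scores, with starting-brightness B-score within 2 SD, cut at about -4.2 in these data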;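 note: channel flux triggered by added potassium and thallium sulfate stimulus; B-score of peak minus minimum fluorescence over baseline after thallium stimulus; more negative B-score means stronger Kir2.1 block with less thallium influx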
KCNK3 block: human KCNK3 channel inhibition, primary screen. actives 0.84% (n = 340,000). O14649. CHO-KCNK3 thallium flux, FluxOR fluorescence; hits give low values. B-score at 10 µM;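 active = B-score under library mean minus 4 SD, starting fluorescence ratio at most library mean plus 5 SD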;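 note: more negative B-score means stronger inhibition of thallium flux through KCNK3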
KCNQ1 act: potentiators or activators of human KCNQ1 potassium channel. CHO-K1 KCNQ1, thallium flux FluxOR fluorescence; hits give high values. B-score at 10 µM. actives 0.35% (n = 310,000). AID 2648;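 active = fluorescence ratio B-score, a plate-corrected score, at least three library SD, with initial intensity B-score within 5 SD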
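Schedule – 37 °C overnight plating, 90-min dark dye load, 20-min compound pretreatment · System – stable KCNQ1 CHO-K1 line · Probe or stimulus – thallium- and potassium-containing depolarizing buffer · Measured by – kinetic FluxOR fluorescence, 10 s baseline plus 110 s post-stimulus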
* = called active by the depositor. Shown are actives, neighbours in structure and some others; about 3.8% of the full set was active somewhere.

For Cc1nn(Cc2ccccc2Cl)c2sc(C(=O)Nc3ccccc3N3CCOCC3)cc12 the results were KCNK9 block inactive, KCNQ1 block 6*, hERG protect -7, Kir21 inh 1.6, KCNK3 block inactive and KCNQ1 act inactive.
`OCCC1CN(Cc2cccc3nonc23)CCN1Cc1ccsc1` (stereo not given) gave KCNK9 block inactive, KCNQ1 block inactive, hERG protect -8, Kir21 inh 0.11, KCNK3 block inactive and KCNQ1 act inactive.
Screening C=CCn1c(SCc2ccccc2C#N)nnc1-c1cc(Br)ccc1O returned KCNK9 block inactive, KCNQ1 block inactive, hERG protect -26, Kir21 inh -8.3*, KCNK3 block inactive and KCNQ1 act inactive.
For O=C(Cc1cccs1)Nc1ccc(-c2nnc(-c3ccccc3)o2)cc1 the results were KCNK9 block inactive, KCNQ1 block inactive, hERG protect -1, Kir21 inh 0, KCNK3 block inactive and KCNQ1 act inactive.
COc1ccc(NC(=O)N2CCCc3cc(C)ccc32)c(OC)c1 was read as KCNK9 block inactive, KCNQ1 block inactive, hERG protect -16, Kir21 inh 0.28, KCNK3 block inactive and KCNQ1 act inactive.
O=C(COc1ccc(Cl)cc1)NC1CC1 was read as KCNK9 block inactive, KCNQ1 block inactive, hERG protect 0, Kir21 inh 0, KCNK3 block inactive and KCNQ1 act inactive.
Screening CC(=O)Nc1ccc(OC(=O)c2ccc(Br)c([N+](=O)[O-])c2)cc1 returned KCNK9 block inactive, KCNQ1 block 7*, hERG protect -25, Kir21 inh 0.93, KCNK3 block inactive and KCNQ1 act inactive.
For COc1ccc(NC2CCCN(C(=O)CSc3ccccc3)C2)cc1 (stereo not given) the results were KCNK9 block inactive, KCNQ1 block inactive, hERG protect -7, Kir21 inh -3.2, KCNK3 block inactive and KCNQ1 act inactive.
`C=CCn1c(=S)[nH]c2ccccc2c1=O` gave KCNK3 block inactive.
`C=CCn1c(SCC(=O)c2ccc(OC)cc2)nnc1-c1ccc2c(c1)OCO2` gave KCNK9 block inactive, KCNQ1 block inactive, hERG protect -12, Kir21 inh -2.4, KCNK3 block inactive and KCNQ1 act inactive.
For O=C1Nc2ccc(Cl)cc2[C@@](C#CC2CC2)(C(F)(F)F)O1 the results were KCNK9 block -8.7*, KCNQ1 block inactive, hERG protect -8, Kir21 inh -0.31 and KCNQ1 act inactive.
CCOc1ccc(C(=O)Oc2ccc(NC(C)=O)cc2)cc1 was read as KCNK9 block inactive, KCNQ1 block inactive, hERG protect -9, Kir21 inh 0.09 and KCNQ1 act inactive.
`COC(=O)C1=C(C)N=C2SCCC(=O)N2C1/C=C/c1ccccc1` (stereo not given) gave KCNK9 block inactive, KCNQ1 block inactive, hERG protect -6, Kir21 inh 0.06, KCNK3 block -8.9* and KCNQ1 act inactive.
For Cc1ccccc1-c1cccc([C@@H]2C[C@H]3[C@H](CON3C)CN2Cc2ccccc2)c1 the results were KCNK3 block inactive.
Screening COc1cc(-c2nc(C(=O)NC3CCN(Cc4ccccc4)CC3)cc3c2[nH]c2ccccc23)cc(OC)c1OC returned KCNK9 block inactive, KCNQ1 block 6*, hERG protect -29, Kir21 inh -1.3, KCNK3 block inactive and KCNQ1 act inactive.
Screening Cc1ccc(S(=O)(=O)Nc2ccccc2C(O)c2ccccc2)cc1 (stereo not given) returned KCNK9 block inactive, KCNQ1 block inactive, hERG protect -13, Kir21 inh -5*, KCNK3 block inactive and KCNQ1 act inactive.
For CN(C)c1ccc(CNCCC(Cc2ccccc2)c2ccco2)cc1 (stereo not given) the results were KCNK9 block inactive, KCNQ1 block inactive, hERG protect -20, Kir21 inh -4.7*, KCNK3 block inactive and KCNQ1 act inactive.
